Test results from ChEMBL document CHEMBL3588824, “Bioactive Diterpenoids from the Leaves of Callicarpa macrophylla” (J Nat Prod, 2015).
Active and inactive are the calls of the source. The rule behind the calls is not given here.

What was measured:
PC-12 [1] = test: Stimulation of nerve growth factor-mediated neurite outgrowth in rat PC12 cells incubated for 96 hrs in presence of 20 ng/ml NGF by phase contrast microscopy; type: functional, cell-based
In short: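 PC12 cells (DMEM, 5% FBS, 5% HS, 37 °C, 5% CO2) were detached with 1 mM EGTA/PBS for 15 min and seeded on poly-L-lysine at 3 × 10^4 cells/well. After 24 h they got test medium (1% FBS, 1% HS, 20 ng/mL NGF, graded compound levels) for 96 h. Cells were scored by phase contrast (neurite ≥ soma diameter) as % neurite-bearing; triplicates; EC50 by regression.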

PC-12 [2] = test: Stimulation of neurite outgrowth in rat PC12 cells incubated for 96 hrs in absence of 20 ng/ml NGF by phase contrast microscopy; type: functional, cell-based
[3] = Rattus norvegicus, PC-12, 96 h, read-out: EC50

Compound	EC50 (PC-12 [1]; [3]) [µM]	EC50 (PC-12 [1]; pc-12)	Activity (PC-12 [2])
CC(=O)OC[C@]1(O)C[C@]23CC[C@@H]4C(C)(C)C(=O)CC[C@@]4(C)[C@@H]2CC[C@@H]1C3	11		
CC(C)[C@@]12CC[C@@]3(CC[C@H]4[C@](C)(C(=O)O)CCC[C@]4(C)C3=O)[C@@H]1O2	> 30		
C=C[C@@]1(C)CC[C@H]2C(=CC[C@@H]3[C@]2(C)CCC[C@@]3(C)C(=O)O)[C@H]1O	16		
CC(C)c1ccc2c(c1)C(=O)C[C@H]1[C@](C)(C(=O)O)CCC[C@]21C		Not Active	inactive
CC(C)[C@]12CC[C@@]34O[C@@]3(CC[C@H]3[C@](C)(C(=O)O)CCC[C@@]34C)[C@H]1O2		Not Active	inactive
CC1(C)C(=O)CC[C@]2(C)[C@@H]1CC[C@]13C[C@@H](CC[C@H]12)[C@](O)(CO)C3	19.7		
C=C[C@@]1(C)CCC2=C(C1)[C@H](OC)C[C@H]1[C@](C)(C(=O)O)CCC[C@]21C		Not Active	inactive
C=C1CC[C@H]2C(C)(C)C(=O)CC[C@]2(C)[C@H]1CC/C(C)=C/C(=O)O	6		
C=C[C@@]1(C)CC[C@H]2C(=CC[C@H]3[C@](C)(CO)CCC[C@]23C)[C@H]1O	7.6		
CC(C)c1ccc2c(c1)[C@H](O)C[C@H]1[C@](C)(C(=O)O)CCC[C@]21C		Not Active	inactive
CC(C)[C@@]12C=C3[C@@H](O)C[C@@H]4[C@@](C)(C(=O)O)CCC[C@@]4(C)[C@]3(CC1)OO2	10.6		
C=C[C@@]1(C)CCC2=C(C1)[C@H](OC)C[C@H]1[C@](C)(CO)CCC[C@]21C		Not Active	inactive
C=C(C)c1ccc2c(c1)CC[C@H]1[C@](C)(C(=O)O)CCC[C@]21C	> 30		
C=C[C@@]1(C)CC[C@H]2C(=CC[C@@H]3[C@]2(C)CCC[C@@]3(C)O)[C@H]1O		Not Active	inactive
